Measurements from ChEMBL document CHEMBL3421570, “Combinatorial Libraries As a Tool for the Discovery of Novel, Broad-Spectrum Antibacterial Agents Targeting the ESKAPE Pathogens” (J Med Chem, 2015).
Converted amounts (≈) assume the structure as drawn. The source made the active and inactive calls. The rule behind the calls is not given here.

Columns and labels:
Acinetobacter baumannii [1] = test: Antibiofilm activity against Acinetobacter baumannii incubated for 24 hrs followed by biofilm resuspension in PBS and measured after 24 hrs; format: functional
Summary of the method: (§1)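 Biofilms grown 24 h in 96-well plates from overnight cultures standardized to OD600 0.5 in fresh medium (human serum only for S. aureus; TSB for Gram-positives, LB for Gram-negatives). Medium then replaced with fresh medium containing a concentration range above and below MIC, 37°C overnight. After 24 h biofilm resuspended in PBS, serially diluted, plated in duplicate, CFU counted after 24 h at 37°C. Activity relative to untreated; three technical replicates; MBEC50 reported.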

Pseudomonas aeruginosa [2] = test: Bactericidal activity against Pseudomonas aeruginosa after 24 hrs; format: functional
A549 = test: Cytotoxicity against human A549 cells after 48 hrs by MTT assay; format: cell-based; settings: A549, 48 h
Summary of the method: (§2)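 A549 cells grown in F-12K with L-glutamine, 10% FBS, 1% penicillin-streptomycin, seeded at 1.0 × 10^5 ml−1, allowed to adhere 24 h (37°C, 5% CO2), then exposed to compound in 45% w/v (2-hydroxypropyl)-β-cyclodextrin vehicle for 48 h. MTT 4 h, formazan solubilized in DMSO, absorbance 540 nm. Percent recovery versus vehicle-only; IC50 derived; at least three independent experiments.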

[3] = Selectivity index, ratio of IC50 for human A549 cells to MIC for Staphylococcus aureus
Klebsiella pneumoniae [4] = test: Induction of spontaneous mutation in Klebsiella pneumoniae at 2 to 10 MIC; format: functional, organism-based
Klebsiella pneumoniae [5] = test: Antibiofilm activity against Klebsiella pneumoniae incubated for 24 hrs followed by biofilm resuspension in PBS and measured after 24 hrs; format: functional; summary of the method: as §1
Staphylococcus aureus [6] = test: Induction of spontaneous mutation in Staphylococcus aureus at 2 to 10 MIC; format: functional, organism-based
[7] = Selectivity index, ratio of IC50 for human A549 cells to MIC for Acinetobacter baumannii
[8] = Selectivity index, ratio of IC50 for human A549 cells to MIC for Pseudomonas aeruginosa
Enterobacter cloacae [9] = test: Bactericidal activity against Enterobacter cloacae after 24 hrs; format: functional
Staphylococcus aureus [10] = test: Antimicrobial activity against Staphylococcus aureus assessed as inhibition of microbial growth after 24 hrs; format: functional
Summary of the method: (§3)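 Broth microdilution against multidrug-resistant clinical ESKAPE isolates. Overnight cultures (TSB for Gram-positives, LB for Gram-negatives) diluted 1:1000 in fresh medium, compound in DMF (≤2.0% DMF) added at decreasing concentrations, 37°C.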

Staphylococcus aureus [11] = test: Bactericidal activity against methicillin-resistant Staphylococcus aureus at MIC measured after drug wash out after 120 mins by time kill assay; format: functional
Summary of the method: (§4)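 MRSA from stationary phase was regrown 3 h in TSB and seeded at OD600 0.5. […] After 120 min, cells were centrifuged and washed, serially diluted and plated for CFU. Percent recovery is relative to no-drug controls.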

Acinetobacter baumannii [12] = test: Ratio of MIC for Acinetobacter baumannii measured after 8 cycle passage to MIC for wild type Acinetobacter baumannii; format: functional
[13] = Cytotoxicity against human A549 cells assessed as cell viability recovery at 45 uM after 48 hrs by MTT assay; format: cell-based; settings: read-out: Activity; summary of the method: as §2
Enterobacter cloacae [14] = test: Ratio of MIC for Enterobacter cloacae measured after 8 cycle passage to MIC for wild type Enterobacter cloacae; format: functional
Enterobacter cloacae [15] = test: Antimicrobial activity against Enterobacter cloacae assessed as inhibition of microbial growth at 45 uM after 24 hrs; format: functional, organism-based
Summary of the method: (§5)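 Broth microdilution single-concentration read: overnight cultures diluted 1:1000, compound in DMF (≤2.0%) added, 37°C for 24 h, growth inhibition scored visually by lack of turbidity; triplicate. Gram-positives grown in TSB, Gram-negatives in LB.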

Staphylococcus aureus [16] = test: Antimicrobial activity against Staphylococcus aureus USA300 strain FPR3757 infected in mouse model of lethal peritonitis assessed as mouse survival at 2 uM, im dosed 1 hr post infection and measured after 5 days post infection; format: functional, organism-based
Summary of the method: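 Mice, six per group, infected i.p. with 1 × 10^8 CFU ml−1 S. aureus USA300 FPR3757 in PBS with 5% mucin. Compound given i.m. at 2 μM 1 h later; vehicle 45% w/v (2-hydroxypropyl)-β-cyclodextrin in water i.v.; vancomycin i.v. as control. Monitored twice daily for 5 days, pre-moribund animals euthanized. Survival compared by log-rank test.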

Staphylococcus aureus [17] = test: Antimicrobial activity against Staphylococcus aureus assessed as inhibition of microbial growth at 45 uM after 24 hrs; format: functional, organism-based; summary of the method: as §5
Pseudomonas aeruginosa [18] = test: Induction of spontaneous mutation in Pseudomonas aeruginosa at 2 to 10 MIC; format: functional, organism-based; settings: 2 to 10 x MIC
[19] = Selectivity index, ratio of IC50 for human A549 cells to MIC for Enterococcus faecium
Acinetobacter baumannii [20] = test: Induction of spontaneous mutation in Acinetobacter baumannii at 2 to 10 MIC; format: functional, organism-based
Enterococcus faecium [21] = test: Induction of spontaneous mutation in Enterococcus faecium at 2 to 10 MIC; format: functional, organism-based
Enterobacter cloacae [22] = test: Antibiofilm activity against Enterobacter cloacae incubated for 24 hrs followed by biofilm resuspension in PBS and measured after 24 hrs; format: functional; summary of the method: as §1
Enterococcus faecium [23] = test: Antimicrobial activity against Enterococcus faecium assessed as inhibition of microbial growth at 45 uM after 24 hrs; format: functional, organism-based; summary of the method: as §5
Klebsiella pneumoniae [24] = test: Antimicrobial activity against Klebsiella pneumoniae assessed as inhibition of microbial growth after 24 hrs; format: functional; summary of the method: as §3
Klebsiella pneumoniae [25] = test: Antimicrobial activity against Klebsiella pneumoniae assessed as inhibition of microbial growth at 45 uM after 24 hrs; format: functional, organism-based; summary of the method: as §5
Enterobacter cloacae [26] = test: Antimicrobial activity against Enterobacter cloacae assessed as inhibition of microbial growth after 24 hrs; format: functional; summary of the method: as §3
Enterococcus faecium [27] = test: Antibiofilm activity against Enterococcus faecium incubated for 24 hrs followed by biofilm resuspension in PBS and measured after 24 hrs; format: functional; summary of the method: as §1
Acinetobacter baumannii [28] = test: Bactericidal activity against Acinetobacter baumannii after 24 hrs; format: functional
Pseudomonas aeruginosa [29] = test: Antimicrobial activity against Pseudomonas aeruginosa assessed as inhibition of microbial growth after 24 hrs; format: functional; summary of the method: as §3
Enterococcus faecium [30] = test: Bactericidal activity against Enterococcus faecium after 24 hrs; format: functional
Staphylococcus aureus [31] = test: Effect on bacterial density of methicillin-resistant Staphylococcus aureus at MIC measured over 2 hrs period by time kill assay; format: functional, organism-based
Enterococcus faecium [32] = test: Antimicrobial activity against Enterococcus faecium assessed as inhibition of microbial growth after 24 hrs; format: functional; summary of the method: as §3
Acinetobacter baumannii [33] = test: Antimicrobial activity against Acinetobacter baumannii assessed as inhibition of microbial growth at 45 uM after 24 hrs; format: functional, organism-based; summary of the method: as §5
Pseudomonas aeruginosa [34] = test: Antimicrobial activity against Pseudomonas aeruginosa assessed as inhibition of microbial growth at 45 uM after 24 hrs; format: functional, organism-based; summary of the method: as §5
Enterobacter cloacae [35] = test: Induction of spontaneous mutation in Enterobacter cloacae at 2 to 10 MIC; format: functional, organism-based
Staphylococcus aureus [36] = test: Ratio of MIC for Staphylococcus aureus measured after 8 cycle passage to MIC for wild type Staphylococcus aureus; format: functional
[37] = Selectivity index, ratio of IC50 for human A549 cells to MIC for Enterobacter cloacae
Enterobacter cloacae [38] = test: Antimicrobial activity against Enterobacter cloacae isolate 1446 assessed as inhibition of microbial growth in presence of 100 uM efflux pump inhibitor reserpine after 24 hrs; format: functional, organism-based
Acinetobacter baumannii [39] = test: Antimicrobial activity against Acinetobacter baumannii assessed as inhibition of microbial growth after 24 hrs; format: functional; summary of the method: as §3
Klebsiella pneumoniae [40] = test: Ratio of MIC for Klebsiella pneumoniae measured after 8 cycle passage to MIC for wild type Klebsiella pneumoniae; format: functional
Staphylococcus aureus [41] = test: Antibiofilm activity against Staphylococcus aureus incubated for 24 hrs followed by biofilm resuspension in PBS and measured after 24 hrs; format: functional; summary of the method: as §1
Pseudomonas aeruginosa [42] = test: Antibiofilm activity against Pseudomonas aeruginosa incubated for 24 hrs followed by biofilm resuspension in PBS and measured after 24 hrs; format: functional; summary of the method: as §1
[43] = Induction of hemolysis in human RBC at 10 uM incubated for 15 mins; format: cell-based, Erythrocyte; settings: red blood cells, read-out: Activity
Summary of the method: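 Human RBCs from whole blood, resuspended 20% v/v in HA buffer (NaCl, CaCl2), compound 10 μM, 15 min at 37°C. Centrifuged 5,500 g for 1 min, supernatant OD543 read. Percent hemolysis against DMF vehicle (0%) and 1.0% Triton X-100 (100%); triplicate.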

[44] = Selectivity index, ratio of IC50 for human A549 cells to MIC for Klebsiella pneumoniae
[45] = Cytotoxicity against human A549 cells assessed as cell viability recovery up to 225 uM after 48 hrs by MTT assay; format: cell-based; settings: read-out: Activity; summary of the method: as §2
Staphylococcus aureus [46] = test: Bactericidal activity against Staphylococcus aureus after 24 hrs; format: functional
Staphylococcus aureus [47] = test: Bactericidal activity against methicillin-resistant Staphylococcus aureus assessed as cell survival recovery at MIC measured after drug wash out after 120 mins by time kill assay; format: functional; summary of the method: as §4
Klebsiella pneumoniae [48] = test: Bactericidal activity against Klebsiella pneumoniae after 24 hrs; format: functional

CCCCCCCN1C(=N)N(CCCC[C@H]2CNC(=N)N2CCc2cccc(C(F)(F)F)c2)C[C@@H]1CC1CCCCC1
MBEC50 (Acinetobacter baumannii [1]): 13 µM | MBC90 (Pseudomonas aeruginosa [2]): 14 µM (≈ 8.27 µg/mL) | IC50 (A549): 66 µM | Selectivity Index [3]: 43 | Activity (Klebsiella pneumoniae [4]): inactive | MBEC50 (Klebsiella pneumoniae [5]): 4.8 µM | Activity (Staphylococcus aureus [6]): inactive | Selectivity Index [7]: 43 | Selectivity Index [8]: 43 | MBC90 (Enterobacter cloacae [9]): 6.4 µM (≈ 3.78 µg/mL) | MIC (Staphylococcus aureus [10]): 1.5 µM | fold change (FC) (Staphylococcus aureus [11]): 2.5 | Ratio (Acinetobacter baumannii [12]): <=8 | viability at 48 h, 45 µM [13]: > 60% | Ratio (Enterobacter cloacae [14]): <=8 | growth inhibition (GI) (Enterobacter cloacae [15]): Active | Activity (Staphylococcus aureus [16]): Active | growth inhibition (GI) (Staphylococcus aureus [17]): Active | Activity (Pseudomonas aeruginosa [18]): inactive | Selectivity Index [19]: 43 | Activity (Acinetobacter baumannii [20]): inactive | Activity (Enterococcus faecium [21]): inactive | MBEC50 (Enterobacter cloacae [22]): 15 µM | growth inhibition (GI) (Enterococcus faecium [23]): Active | MIC (Klebsiella pneumoniae [24]): 1.5 µM | growth inhibition (GI) (Klebsiella pneumoniae [25]): Active | MIC (Enterobacter cloacae [26]): 1.5 µM | MBEC50 (Enterococcus faecium [27]): 26 µM | MBC90 (Acinetobacter baumannii [28]): 3.2 µM (≈ 1.89 µg/mL) | MIC (Pseudomonas aeruginosa [29]): 1.5 µM | MBC90 (Enterococcus faecium [30]): 3.3 µM (≈ 1.95 µg/mL) | Activity (Staphylococcus aureus [31]): inactive | MIC (Enterococcus faecium [32]): 1.5 µM | growth inhibition (GI) (Acinetobacter baumannii [33]): Active | growth inhibition (GI) (Pseudomonas aeruginosa [34]): Active | Activity (Enterobacter cloacae [35]): inactive | Ratio (Staphylococcus aureus [36]): 4 | Selectivity Index [37]: 43 | growth inhibition (GI) (Enterobacter cloacae [38]): Active | MIC (Acinetobacter baumannii [39]): 1.5 µM | Ratio (Klebsiella pneumoniae [40]): <=8 | MBEC50 (Staphylococcus aureus [41]): 4.4 µM | MBEC50 (Pseudomonas aeruginosa [42]): 46 µM | hemolysis at 0.25 h, 10 µM [43]: 0.34% | Selectivity Index [44]: 43 | viability at 48 h [45]: ≥ 33% | MBC90 (Staphylococcus aureus [46]): 3.3 µM (≈ 1.95 µg/mL) | Survival (Staphylococcus aureus [47]): 0.2% | MBC90 (Klebsiella pneumoniae [48]): 2.2 µM (≈ 1.3 µg/mL)
